Measurements as given in PubChem BioAssay AID651628 (The Scripps Research Institute Molecular Screening Center, 2012).
Values without a mark were called inactive. The source made the active and inactive calls.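 The calls were made as follows: active = at least one off-target enzyme showing weaker fluorescent probe labeling in any proteome panel; inactive = no off-target enzyme affected in any panel.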

tested on: Soluble Proteome; assay: proteome-wide probe labelling blockade by competitive ABPP – cell lysate, gel-based fluorescence, soluble and membrane fractions, selectivity assay for PAD4 inhibitor project, late-stage follow-up (AID 651628); details: MCF7 proteome, CA-Rh gel-based ABPP, anti-target count, at 10 µM, stronger effect = higher value
Procedure, shortened: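 Buffer or medium: DPBS; System: MCF7 soluble or membrane proteome; Quantity: proteome protein concentration of 1 mg/ml; Also added: CA-Rh probe, 10 µM; Times: compound pre-incubation 1 h, then probe labelling 1 h, both 25 °C; Control set: DMSO-only reference; Signal: SDS-PAGE separation with in-gel fluorescence scanning of labelled bands.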

| Structure (SMILES) | number of anti-targets |
| --- | --- |
| O=C1C=C(Br)C(=O)c2ncccc21 | > 5 (active) |
| COC(=O)c1nc(C(=O)OC)c(NC(C)=O)c(-c2ccccc2Br)c1C | 0 |
| NC1=CC(=O)c2ccc(-c3ccccn3)nc2C1=O | 0 |
| COC1=C(N)C(=O)c2ncccc2C1=O | 0 |
| O=C1C(O)=C(O)C(=O)c2ncccc21 | 0 |
| NC1=CC(=O)c2ccc(-c3cccc(C(=O)O)n3)nc2C1=O | 0 |
| COC1=C(N)C(=O)c2nc(-c3nc(C(=O)O)c(C)c(-c4ccc(OC)c(OC)c4O)c3N)ccc2C1=O | 0 |
| COC1=C(I)C(=O)c2nc(C#N)ccc2C1=O | > 5 (active) |
| COC1=CC(=O)c2nc(C#N)ccc2C1=O | > 5 (active) |
| NC1=CC(=O)c2cccnc2C1=O | 0 |
| COC1=C(Br)C(=O)c2ncccc2C1=O | > 5 (active) |
| COC(=O)c1cccc(-c2ccc3c(n2)C(=O)C(N)=CC3=O)n1 | 0 |
| COC(=O)c1cccc(-c2ccc3c(n2)C(=O)C(Br)=CC3=O)n1 | 0 |
| COC1=C(Br)C(=O)c2nc(-c3ccccn3)ccc2C1=O | 0 |
